In paper PMC7275135 (Applied Microbiology and Biotechnology, 2020):
Where a SMILES comes first, the peptide text is derived from it.

What was measured:
[1] = tested on: S. epidermidis ATCC 12228; test: MIC, microtiter plate assay; type: cell-based, Staphylococcus epidermidis; settings: triplicate
[2] = tested on: Gram-positive bacteria; test: MIC range over the Gram-positive strains; type: cell-based; settings: S. aureus CVCC 546, S. epidermidis ATCC 12228, S. pneumoniae CVCC 2350, S. suis CVCC 3928
[3] = tested on: MEECs; test: Cytotoxicity, MTT assay; type: cell-based, mouse; settings: 256 μg/mL, n = 4
[4] = tested on: S. aureus CVCC 546; test: Membrane depolarization, Rhodamine 123 flow cytometry; type: cell-based, Staphylococcus aureus; settings: 2 h, 10^8 CFU/mL
[5] = tested on: intracellular S. aureus CVCC 546; test: Intracellular antimicrobial activity in MEECs; type: cell-based, Staphylococcus aureus; settings: 24 h treatment, dose-dependent, colony counting
In short: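 MEECs in antibiotic-free DMEM, seeded at 2.5 × 10^5 cells/mL and grown 24 h, then infected with an equal volume of S. aureus CVCC 546 (2.5 × 10^7 CFU/mL) for 0.5 h. Extracellular bacteria killed with lysostaphin 50 μg/mL for 1 h, then PBS wash.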

[6] = tested on: LTA-induced cytokines from RAW 264.7; test: LTA neutralization, cytokine ELISA; type: cell-based, mouse; settings: RAW 264.7, LTA-stimulated, 25-μg/mL
[7] = tested on: S. aureus CVCC 546; test: S. aureus-induced endometritis model of mice; type: in vivo, mouse; settings: 10-mg/kg

SMILES	MICs [1] [µM]	MICs (range over strains) [2]	cell viability toward MEECs [3] [%]	Rh 123 fluorescence intensity increased by ([4]; 1 × MIC) [%]	Rh 123 fluorescence intensity increased by ([4]; 2 × MIC) [%]	killing of S. aureus CVCC 546 in MEEC cells [5]	IL-10 increased by [6] [%]	histopathology of uteri (H&E) [7]
CC[C@H](C)[C@@H]1NC(=O)[C@@H]2CSSC[C@@H](C(=O)N[C@@H](CCCNC(=N)N)C(=O)N[C@@H](CCCCN)C(=O)O)NC(=O)[C@H](CC(N)=O)NC(=O)[C@@H]3CSSC[C@H](NC(=O)[C@H](C)NC(=O)[C@H](C)NC(=O)[C@H](Cc4c[nH]cn4)NC(=O)CNC(=O)[C@H](C(C)C)NC(=O)[C@H](CCCCN)NC(=O)[C@H](Cc4ccccc4)NC(=O)[C@@H]4CCCN4C(=O)[C@H](CO)NC(=O)[C@H](CC(C)C)NC(=O)[C@H](CC(C)C)NC(=O)[C@H](CC(=O)O)NC(=O)[C@@H](NC(=O)[C@@H](NC(=O)[C@H](C)N)[C@@H](C)O)CSSC[C@H](NC(=O)[C@H](Cc4c[nH]c5ccccc45)NC(=O)CNC(=O)CNC(=O)[C@H](CCCNC(=N)N)NC(=O)[C@H](CCCCN)NC(=O)CNC(=O)[C@H](CCCNC(=N)N)NC(=O)[C@H](C)NC1=O)C(=O)N[C@@H](CC(=O)O)C(=O)N[C@@H](CCCCN)C(=O)N[C@@H](CCCNC(=N)N)C(=O)N[C@@H](C)C(=O)N[C@@H](C(C)C)C(=O)N3)C(=O)N[C@@H](C)C(=O)N[C@@H](C)C(=O)N[C@@H](Cc1c[nH]cn1)C(=O)N2 [DLP4] (HELM PEPTIDE1{A.T.C.D.L.L.S.P.F.K.V.G.H.A.A.C.A.A.H.C.I.A.R.G.K.R.G.G.W.C.D.K.R.A.V.C.N.C.R.K}$PEPTIDE1,PEPTIDE1,3:R3-30:R3|PEPTIDE1,PEPTIDE1,16:R3-36:R3|PEPTIDE1,PEPTIDE1,20:R3-38:R3$$$V2.0; N-terminus assumed)	14.99	3.75~14.99 μM	74.14	–	–	–	–	–
CN[C@H](CC(C)C)C(=O)N[C@H]1C(=O)N[C@@H](CC(N)=O)C(=O)N[C@H]2C(=O)N[C@H]3C(=O)N[C@H](C(=O)N[C@H](C(=O)O)c4cc(O)cc(O)c4-c4cc3ccc4O)[C@H](O)c3ccc(c(Cl)c3)Oc3cc2cc(c3O[C@@H]2O[C@H](CO)[C@@H](O)[C@H](O)[C@H]2O[C@H]2C[C@](C)(N)[C@H](O)[C@H](C)O2)Oc2ccc(cc2Cl)[C@H]1O [vancomycin]	–	–	90.15	23.1	26.6	over 99%	81.26	Only a small amount of scattered inflammatory cells were observed in part of uterus
